Activity calls are given as the source filed them. The rule behind the calls is not given here.
Tests used:
Rattus norvegicus [1] = test: […] systolic blood pressure (SBP) for compound-treated group relative to the value for untreated control at 75 mg/kg dose (po) in spontaneously hypertensive rats(SHR); assay type: functional, Artery
Outline: (§1)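 Male spontaneously hypertensive rats (Wistar-Kyoto strain), unanesthetized, dosed orally; systolic pressure measured by indirect tail cuff. Before each reading, rats warmed at 35-37 °C for 15-20 min to dilate the caudal artery. Five rats per treatment group; result is percentage fall in systolic pressure versus untreated control. Significance tested against control.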

Rattus norvegicus [2] = test: Percentage of fall in systolic blood pressure (SBP) at the following hours after dosing at 75 mg/kg (po) at 2 hr in spontaneously hypertensive rats(SHR); assay type: functional, Artery; outline: as §1
Rattus norvegicus [3] = test: Percentage of fall in systolic blood pressure (SBP) at the following hours after dosing at 75 mg/kg (po) at 24 hr in spontaneously hypertensive rats(SHR); assay type: functional, Artery; outline: as §1
Rattus norvegicus [4] = test: Percentage of fall in systolic blood pressure (SBP) at the following hours after dosing at 75 mg/kg (po) at 5 hr in spontaneously hypertensive rats(SHR); assay type: functional, Artery; outline: as §1
Rattus norvegicus [5] = test: Percentage of fall in systolic blood pressure (SBP) at the following hours after dosing at 75 mg/kg (po) at 7.5 hr in spontaneously hypertensive rats(SHR); assay type: functional, Artery; outline: as §1
Rattus norvegicus [6] = test: Evaluated for the percentage inhibition of the depressor response of isoproterenol (0.25 mg/kg, iv) in spontaneously hypertensive rats at 150 mg/kg peroral dose;NI means no inhibition at 10 mg/kg, iv
Rattus norvegicus [7] = test: Percentage of fall in systolic blood pressure (SBP) at the following hours after dosing at 75 mg/kg (po) at 7.5 hr in spontaneously hypertensive rats(SHR); NS means not significant; assay type: functional, organism-based; design: dose 75 mg/kg; settings: Artery; outline: as §1
Rattus norvegicus [8] = test: Percentage of fall in systolic blood pressure (SBP) at the following hours after dosing at 75 mg/kg (po) at 24 hr in spontaneously hypertensive rats(SHR); NS means not significant; assay type: functional, organism-based; design: dose 75 mg/kg; settings: Artery; outline: as §1
Rattus norvegicus [9] = test: Percentage of fall in systolic blood pressure (SBP) at the following hours after dosing at 75 mg/kg (po) at 2 hr in spontaneously hypertensive rats(SHR); NS means not significant; assay type: functional, organism-based; design: dose 75 mg/kg; settings: Artery; outline: as §1
Rattus norvegicus [10] = test: Percentage of fall in systolic blood pressure (SBP) at the following hours after dosing at 75 mg/kg (po) at 5 hr in spontaneously hypertensive rats(SHR); NS means not significant; assay type: functional, organism-based; design: dose 75 mg/kg; settings: Artery; outline: as §1
Rattus norvegicus [11] = test: Evaluated for the percentage inhibition of the depressor response of isoproterenol (0.25 mg/kg, iv) in spontaneously hypertensive rats at 150 mg/kg peroral dose; NI means no inhibition at 10 mg/kg, iv
Rattus norvegicus [12] = test: Percentage of fall in systolic blood pressure (SBP) at the following hours after dosing at 8 mg/kg (po) at 5 hr in spontaneously hypertensive rats(SHR); assay type: functional, Artery; outline: as §1
Adrenergic receptor beta = Adrenergic receptor beta (Rattus norvegicus, UniProt P18090+P10608+P26255); test: Evaluated for beta-receptor affinity, determined in rat brain membrane fraction with [3H]- dihydroalprenolol; assay type: cell membranes
Outline: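 Rat brain with cerebellum removed, homogenized in ice-cold 50 mM Tris-HCl pH 8.0 and spun at 50000g for 15 min, pellet washed once more the same way. Binding used 0.4-0.6 mg protein, 1 nM [3H]dihydroalprenolol, 50 mM Tris pH 8.0, and 5-10 competitor concentrations. IC50 read visually from a semilog plot; Ki from Cheng-Prusoff with KD approximately 1 nM.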

Rattus norvegicus [13] = test: […] systolic blood pressure (SBP) for compound-treated group relative to the value for untreated control at 8 mg/kg dose (po) in spontaneously hypertensive rats(SHR); assay type: functional, Artery; outline: as §1
Rattus norvegicus [14] = test: Percentage of fall in systolic blood pressure (SBP) at the following hours after dosing at 17 mg/kg (po) at 7.5 hr in spontaneously hypertensive rats(SHR); assay type: functional, Artery; outline: as §1
Rattus norvegicus [15] = test: Percentage of fall in systolic blood pressure (SBP) at the following hours after dosing at 8 mg/kg (po) at 2 hr in spontaneously hypertensive rats(SHR); NS means not significant; assay type: functional, organism-based; design: dose 8 mg/kg; settings: Artery; outline: as §1
Rattus norvegicus [16] = test: Percentage of fall in systolic blood pressure (SBP) at the following hours after dosing at 8 mg/kg (po) at 24 hr in spontaneously hypertensive rats(SHR); assay type: functional, Artery; outline: as §1
Rattus norvegicus [17] = test: […] systolic blood pressure (SBP) for compound-treated group relative to the value for untreated control at 17 mg/kg dose (po) in spontaneously hypertensive rats(SHR); assay type: functional, Artery; outline: as §1
Rattus norvegicus [18] = test: Percentage of fall in systolic blood pressure (SBP) at the following hours after dosing at 8 mg/kg (po) at 7.5 hr in spontaneously hypertensive rats(SHR); assay type: functional, Artery; outline: as §1
Rattus norvegicus [19] = test: Percentage of fall in systolic blood pressure (SBP) at the following hours after dosing at 17 mg/kg (po) at 5 hr in spontaneously hypertensive rats(SHR); assay type: functional, Artery; outline: as §1
Rattus norvegicus [20] = test: Evaluated for the percentage inhibition of the depressor response of isoproterenol (0.25 mg/kg, iv) in spontaneously hypertensive rats at 150 mg/kg peroral dose
Rattus norvegicus [21] = test: Percentage of fall in systolic blood pressure (SBP) at the following hours after dosing at 17 mg/kg (po) at 24 hr in spontaneously hypertensive rats(SHR); assay type: functional, Artery; outline: as §1
Rattus norvegicus [22] = test: Percentage of fall in systolic blood pressure (SBP) at the following hours after dosing at 17 mg/kg (po) at 2 hr in spontaneously hypertensive rats(SHR); NS mmeans not significant; assay type: functional, organism-based; design: dose 17 mg/kg; settings: Artery; outline: as §1
Rattus norvegicus [23] = test: Percentage of fall in systolic blood pressure (SBP) at the following hours after dosing at 17 mg/kg (po) at 2 hr in spontaneously hypertensive rats(SHR); assay type: functional, Artery; outline: as §1
Rattus norvegicus [24] = test: Percentage of fall in systolic blood pressure (SBP) at the following hours after dosing at 8 mg/kg (po) at 24 hr in spontaneously hypertensive rats(SHR);NS means not significant; assay type: functional, organism-based; design: dose 8 mg/kg; settings: Artery; outline: as §1
Rattus norvegicus [25] = test: Percentage of fall in systolic blood pressure (SBP) at the following hours after dosing at 8 mg/kg (po) at 2 hr in spontaneously hypertensive rats(SHR); assay type: functional, Artery; outline: as §1
Rattus norvegicus [26] = test: Percentage of fall in systolic blood pressure (SBP) at the following hours after dosing at 8 mg/kg (po) at 5 hr in spontaneously hypertensive rats(SHR);NS means not significant; assay type: functional, organism-based; design: dose 8 mg/kg; settings: Artery; outline: as §1
Rattus norvegicus [27] = test: Evaluated for the percentage inhibition of the depressor response of isoproterenol (0.25 mg/kg, iv) in spontaneously hypertensive rats at 150 mg/kg perorally; NI means no inhibition at 10 mg/kg, iv; assay type: functional, organism-based
Outline: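 Male SHR, three per group, dosed orally 150 mg/kg as suspension in 4% Clearjel. At 4 h, anesthetized with sodium pentobarbital (45 mg/kg, ip); femoral artery and vein cannulated; arterial pressure monitored continuously. Isoproterenol given iv in 0.1 mL saline; depressor response compared with Clearjel vehicle-treated rats as percentage inhibition.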

Rattus norvegicus [28] = test: Percentage of fall in systolic blood pressure (SBP) at the following hours after dosing at 17 mg/kg (po) at 24 hr in spontaneously hypertensive rats(SHR);NS means not significant; assay type: functional, organism-based; design: dose 17 mg/kg; settings: Artery; outline: as §1

Structure (SMILES) | SBP (Rattus norvegicus [1]) [mmHg] | Decrease in SBP (Rattus norvegicus [2]) [%] | Decrease in SBP (Rattus norvegicus [3]) [%] | Decrease in SBP (Rattus norvegicus [4]) [%] | Decrease in SBP (Rattus norvegicus [5]) [%] | Decrease in SBP (Rattus norvegicus [7]) | Decrease in SBP (Rattus norvegicus [8]) | Decrease in SBP (Rattus norvegicus [9]) | Decrease in SBP (Rattus norvegicus [10]) | Ki (Adrenergic receptor beta) [M] | SBP (Rattus norvegicus [13]) [mmHg] | Decrease in SBP (Rattus norvegicus [14]) [%] | SBP (Rattus norvegicus [17]) [mmHg] | Decrease in SBP (Rattus norvegicus [18]) [%] | Decrease in SBP (Rattus norvegicus [19]) [%] | other results
Cl.O=c1c(-c2ccccc2)c(-c2ccccc2)oc2cc(OCC(O)CNC3CCCC3)ccc12 (stereo unspecified) | 200 | 10 | 18 | 23 | 23 | – | – | – | – | – | – | – | – | – | – | inhibition (Rattus norvegicus [6]): inactive
CCCCCCNCC(O)COc1ccc2c(=O)c(-c3ccccc3)c(-c3ccccc3)oc2c1.Cl (stereo unspecified) | 200 | – | – | – | – | inactive | inactive | inactive | inactive | – | – | – | – | – | – | –
CCC(C)NCC(O)COc1ccc2c(=O)c(-c3ccccc3)c(-c3ccccc3)oc2c1 (stereo unspecified) | 210 | 12 | 19 | 18 | 19 | – | – | – | – | – | – | – | – | – | – | inhibition (Rattus norvegicus [11]): inactive
CCCNCC(O)COc1ccc2c(=O)c(-c3ccccc3)c(-c3ccccc3)oc2c1 (stereo unspecified) | – | – | – | – | – | – | – | – | – | > 0.00005 | 191 | 20 | 198 | 16 | 11 | Decrease in SBP (Rattus norvegicus [12]): 12%; Decrease in SBP (Rattus norvegicus [15]): inactive; Decrease in SBP (Rattus norvegicus [16]): 10%; inhibition (Rattus norvegicus [20]): inactive; Decrease in SBP (Rattus norvegicus [21]): 14%; Decrease in SBP (Rattus norvegicus [22]): inactive
O=c1c(-c2ccccc2)c(-c2ccccc2)oc2cc(OCC(O)CNC3CC3)ccc12 (stereo unspecified) | – | – | – | – | – | – | – | – | – | > 0.00005 | 188 | 18 | 193 | 10 | 23 | Decrease in SBP (Rattus norvegicus [23]): 10%; Decrease in SBP (Rattus norvegicus [24]): inactive; Decrease in SBP (Rattus norvegicus [25]): 7%; Decrease in SBP (Rattus norvegicus [26]): inactive; inhibition (Rattus norvegicus [27]): inactive; Decrease in SBP (Rattus norvegicus [28]): inactive
CCCCCNCC(O)COc1ccc2c(=O)c(-c3ccccc3)c(-c3ccccc3)oc2c1 (stereo unspecified) | 191 | – | – | – | – | inactive | inactive | inactive | inactive | – | – | – | – | – | – | –

— ChEMBL document CHEMBL1123732, “Flavones. 1. Synthesis and antihypertensive activity of (3-phenylflavonoxy)propanolamines without beta-adrenoceptor antagonism” (J Med Chem, 1987)
